From PubChem
Rows were chosen to be rich in hits. Some 2% of all compounds tested hit in one or more screens of this group.
PPC-1+TRAIL kill – compounds killing PPC-1 cancer cells with TRAIL present (potentiator screen, no TRAIL-free arm). AID 1443. PPC-1 cells + TRAIL, ATPLite viability luminescence. 220,000 compounds, 0.41% hits. cell killing (% activity), % at 4 µM or 5 µM;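 active means cell killing above 50% in the first pass at 4 µM, then a duplicate retest at 5 µM averaging 50% or more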;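 further: plate controls were cells with TRAIL plus DMSO for no effect and medium-only wells lacking cells for full effect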
C8 TRAIL sens – caspase-8 TRAIL sensitization | 360,000 compounds, 1% hits | NB7+C8 cells + TRAIL, ATPlite viability luminescence | inhibition (viability loss, TRAIL sensitization), % at 10 µM;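 active means compounds causing at least 50% loss of cell viability in the single-dose screen, relative to plate controls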
FLuc stim CS – affects firefly luciferase, flagging false hits in luciferase stimulation screens. 200,000 tested, under 10 active. activation factor at 10 µM. P08659. ATPlite luciferase biochemical, luminescence, 10 min; 0 = ATP-free wells, 1 = DMSO control;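 active means luciferase activation factor, scaled between plate controls, of at least 2 with compound at 10 µM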
Target sequence (P08659 whole entry, looked up): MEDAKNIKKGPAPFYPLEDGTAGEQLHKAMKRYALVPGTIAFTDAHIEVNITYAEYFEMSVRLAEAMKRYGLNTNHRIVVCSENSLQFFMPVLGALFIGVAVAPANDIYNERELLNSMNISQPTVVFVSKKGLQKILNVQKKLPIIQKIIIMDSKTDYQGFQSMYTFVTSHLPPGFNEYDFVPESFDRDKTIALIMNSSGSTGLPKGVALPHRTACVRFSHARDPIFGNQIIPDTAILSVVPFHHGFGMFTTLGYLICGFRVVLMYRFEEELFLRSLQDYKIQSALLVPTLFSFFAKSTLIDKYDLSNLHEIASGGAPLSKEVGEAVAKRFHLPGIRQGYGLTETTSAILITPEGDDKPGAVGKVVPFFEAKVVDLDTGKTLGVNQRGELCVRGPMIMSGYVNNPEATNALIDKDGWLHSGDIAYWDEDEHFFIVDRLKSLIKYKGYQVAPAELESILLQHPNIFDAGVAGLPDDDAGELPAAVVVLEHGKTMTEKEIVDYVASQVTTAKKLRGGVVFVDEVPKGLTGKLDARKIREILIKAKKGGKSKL
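System: cell-free luciferase reagent; medium: PBS as buffer for the ATP substrate; doses: test compounds dosed from 2 mM stocks in 100% DMSO; incubation: 10 min, room temperature; measured by: luminescence from luciferase reaction; read-out: luciferase activation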
HSP90 inh – inhibitors of HSP90 luciferase refolding in rabbit reticulocyte lysate. luciferase refolding luminescence, 3 h. inhibition, % at 5.6 µM. AID 1789. 290,000 compounds, 0.91% hits;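 active means inhibition above the screen-wide mean plus 3 SD, computed separately per campaign, cut at about 16% in these data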;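 further: 0% = DMSO wells and 100% = 60 µM geldanamycin wells; inhibitors lower the luminescence because luciferase stays unfolded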
FLuc inhib CS – inhibits firefly luciferase, flagging false hits in luciferase inhibition screens. ATPLite firefly luciferase biochemical luminescence, 10 min. inhibition, % at 10 µM. 200,000 compounds, 1.5% hits;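 active means inhibition above about 50% when tested at 10 µM, limit read from the data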
PPC-1 tox – PPC-1 cell cytotoxicity | PPC-1 viability, ATPlite luminescence, overnight | AID 1447 | shares compounds with PPC-1+TRAIL kill | 1,200 compounds, 50% hits | cytotoxicity, % at 5 µM;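 active means reconfirmed compounds whose average cytotoxicity reaches 50% or more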;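 further: 0% = DMSO-treated cells and 100% = wells holding medium but no cells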
HSP90 confirm – HSP90 inhibition, confirmation assay | shares compounds with HSP90 inh | rabbit reticulocyte lysate, luciferase refolding luminescence, 3 h | inhibition, % at 5.9 µM | 2,300 compounds, 64% hits | AID 1846; in the data active means inhibition above about 18%;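 further: 0% = vehicle wells and 100% = reference inhibitor wells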
FLuc counter – blocks native firefly luciferase in HSP90 counter-screen; purified native firefly luciferase, luminescence; 2,300 compounds, 48% hits; inhibition, % at 5.9 µM; shares compounds with HSP90 inh;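 active means inhibition above the mean inhibition of all tested sample wells plus 3 SD, cut at about 10% in these data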;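 further: 0% = DMSO with luciferase and 100% = wells lacking luciferase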
An asterisk follows results filed as active.

How did CCOC(=O)[C@]12CCCC=C1N(Cc1cccc3ccccc13)C(=O)[C@H](CC(=O)N1CCSCC1)C2 do in these assays?
C8 TRAIL sens: -12

What do the screens show for `CC(C)(C)OC(=O)CNC(=O)c1nc[nH]c1C(=O)N1CCNCC1`?
C8 TRAIL sens: 7

What do the screens show for `COc1ccc(-c2nc(-c3ccccn3)no2)cc1`?
PPC-1+TRAIL kill: 93*; C8 TRAIL sens: 96*; FLuc stim CS: 0; HSP90 inh: 94*; FLuc inhib CS: 98*; PPC-1 tox: 92*

What do the screens show for `Clc1ccc(/C=C/c2nc3ccccc3[nH]2)c(Cl)c1`?
PPC-1+TRAIL kill: 94*; C8 TRAIL sens: 87*; FLuc stim CS: 0; HSP90 inh: 44*; FLuc inhib CS: 96*; PPC-1 tox: 95*; HSP90 confirm: 77*; FLuc counter: 72*

What do the screens show for `c1ccc(-c2nnc(-c3cccc(-c4nnc(-c5ccccc5)o4)c3)o2)cc1`?
HSP90 inh: -3

How did CN(C)c1ccc(/C=C2\SC(=O)N(CCc3nnc(N)s3)C2=O)cc1 do in these assays?
PPC-1+TRAIL kill: 65*; C8 TRAIL sens: 81*; HSP90 inh: 37*; PPC-1 tox: 68*; HSP90 confirm: 85*; FLuc counter: 82*

How did CCCCOc1ccc(-c2cc(C(=O)NNC(=S)NCC)c3ccccc3n2)cc1 do in these assays?
PPC-1+TRAIL kill: 90*; C8 TRAIL sens: 87*; FLuc stim CS: 0.1; HSP90 inh: 30*; FLuc inhib CS: 94*; PPC-1 tox: 90*; HSP90 confirm: 52*; FLuc counter: -2

What do the screens show for `COc1ccc(COC(=O)N/N=C(\C)CC(=O)Nc2ccc(Cl)cn2)cc1`?
PPC-1+TRAIL kill: -1; C8 TRAIL sens: -11; HSP90 inh: -4

Results for CCOc1ccc(-c2nc3ccccc3c(=O)o2)cc1 ?
PPC-1+TRAIL kill: 54*; C8 TRAIL sens: 68*; FLuc stim CS: 0.3; HSP90 inh: -3; FLuc inhib CS: 68*; PPC-1 tox: 56*

Results for C#CCOCCOCCOCCNc1nc(N2CCN(C(=O)C([C@@H](C)CC)n3cc(C(N)CC(C)C)nn3)CC2)nc(N2CCN(C(=O)[C@H](CCC(=O)O)n3cc(C(N)CC(C)C)nn3)CC2)n1 (stereo partly specified) ?
PPC-1+TRAIL kill: 9; C8 TRAIL sens: -6; FLuc stim CS: 1; HSP90 inh: 0; FLuc inhib CS: -4

What do the screens show for `Cc1ccc2sc(NC(=O)CSc3nc(C)cc(C)c3C#N)nc2c1`?
PPC-1+TRAIL kill: 65*; C8 TRAIL sens: 70*; FLuc stim CS: 0.9; HSP90 inh: 2; FLuc inhib CS: 13; PPC-1 tox: 62*

Results for NC(=O)c1ccc(NC(=O)CSc2nnc(-c3ccccn3)n2N)cc1 ?
PPC-1+TRAIL kill: -9; C8 TRAIL sens: -1; FLuc stim CS: 1.1; HSP90 inh: -2; FLuc inhib CS: -6

What do the screens show for `COc1cccc(C(O)c2nc(-c3ccc4ccccc4c3)cs2)c1` (stereo unspecified)?
C8 TRAIL sens: -5

What do the screens show for `Cc1ccc(-c2nc(N/N=C/c3cccnc3)c3ccccc3n2)cc1`?
PPC-1+TRAIL kill: 91*; C8 TRAIL sens: 91*; FLuc stim CS: 0; HSP90 inh: 0; FLuc inhib CS: 97*; PPC-1 tox: 85*

Results for Cc1cc(/C=N/Nc2ncnc(N)c2[N+](=O)[O-])c(C)n1-c1ccccc1 ?
PPC-1+TRAIL kill: 86*; C8 TRAIL sens: 85*; HSP90 inh: 76*; PPC-1 tox: 87*; HSP90 confirm: 95*; FLuc counter: 92*

Results for C(=N\Nc1nccc(-c2cccnc2)n1)/c1ccccc1 ?
PPC-1+TRAIL kill: 13; C8 TRAIL sens: 28; HSP90 inh: 2

What do the screens show for `COc1cc(C(=O)NCCc2ccc(S(=O)(=O)N3CCCC3)cc2)cc(OC)c1OC`?
PPC-1+TRAIL kill: 5; C8 TRAIL sens: -11; FLuc stim CS: 1; HSP90 inh: -1; FLuc inhib CS: -3; PPC-1 tox: 5

How did Cn1c(NC(=O)c2ccco2)c(-c2ccccc2)c(=O)c2ccccc21 do in these assays?
PPC-1+TRAIL kill: 8; C8 TRAIL sens: -21; FLuc stim CS: 1.1; HSP90 inh: 2; FLuc inhib CS: -6; PPC-1 tox: -12

Results for CN1CCCC(C)(C(=O)Nc2ccc3scnc3c2)C1 (stereo unspecified) ?
C8 TRAIL sens: -17

How did O=C(OCc1cn([C@@H]2CN(C(=O)C3CCCCC3)[C@@H](c3ccc(Cl)cc3)C[C@H]2O)nn1)c1ccccc1 do in these assays?
C8 TRAIL sens: 11

Results for COc1ccc(C(=O)Nn2c(SCC(=O)NCc3ccco3)nc3ccccc3c2=O)cc1 ?
PPC-1+TRAIL kill: 34; C8 TRAIL sens: 33; FLuc stim CS: 0.5; HSP90 inh: 56*; FLuc inhib CS: 54*; PPC-1 tox: 35; HSP90 confirm: 65*; FLuc counter: 65*

What do the screens show for `Cc1ccc(N/C=C/C(=O)c2cccs2)cc1C`?
PPC-1+TRAIL kill: 71*; C8 TRAIL sens: 78*; FLuc stim CS: 0.1; HSP90 inh: 1; FLuc inhib CS: 94*; PPC-1 tox: 71*

How did CCOc1ccc(-c2ccc(SCC)nn2)cc1 do in these assays?
PPC-1+TRAIL kill: 60*; C8 TRAIL sens: 73*; FLuc stim CS: 0.1; HSP90 inh: 18*; FLuc inhib CS: 86*; PPC-1 tox: 57*; HSP90 confirm: 56*; FLuc counter: 39*

How did CC(C)N1CCN(c2ccncc2S(=O)(=O)N2CCN(C)CC2)CC1 do in these assays?
C8 TRAIL sens: -12

How did O=C1C(=C2SCCCS2)CC/C1=C\c1ccc(F)cc1 do in these assays?
PPC-1+TRAIL kill: 90*; C8 TRAIL sens: 84*; FLuc stim CS: 0.1; HSP90 inh: 54*; FLuc inhib CS: 93*; PPC-1 tox: 90*; HSP90 confirm: 92*; FLuc counter: 86*

Results for CN1CCN(c2ccc(NC(=O)c3cc4ccccc4o3)cc2)CC1 ?
C8 TRAIL sens: 29; HSP90 inh: -1

Results for O=C1C(=Cc2ccc(Cl)cc2)Cc2ccccc21 ?
C8 TRAIL sens: 16

What do the screens show for `NC(=O)c1ccsc1NC(=O)c1ccc2c(c1)CCCC2`?
PPC-1+TRAIL kill: 78*; C8 TRAIL sens: 85*; FLuc stim CS: 0.1; HSP90 inh: 11; FLuc inhib CS: 91*; PPC-1 tox: 76*

What do the screens show for `COc1cccc(CNc2cccc3cccnc23)c1O`?
PPC-1+TRAIL kill: -2; C8 TRAIL sens: 5; FLuc stim CS: 0.9; HSP90 inh: 20*; FLuc inhib CS: 6; PPC-1 tox: 9; HSP90 confirm: -11; FLuc counter: -30
